Screens: PubChem, The Scripps Research Institute Molecular Screening Center
A selection: hits, their analogues and other compounds. The true share with any hit is near 4.3%.
TAAR1 agonist = agonists of human TAAR1 | Q96RJ0 | CHO RD-HGA16 TAAR1, Fluo-8 calcium fluorescence; vehicle wells 0%, saturating PEA agonist 100% | 360,000 compounds, 0.99% hits | activation, % at 3 µM;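 active means activation above the mean activation of all test compounds in the run plus 3 SD, cut at about 38% in these data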
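Signal – calcium-sensitive Fluo-8 signal, excitation 470-495, emission 515-575 nm · System – RD-HGA16 (CHO) cells co-expressing Gα16 and hTAAR1 · Incubation – 17-24 h seeding, 75 min 37 °C dye, 30 min RT · Compound dosing – 3 µM single concentration · Repeats – no replicates (n 1)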
OX1R antag-1 = blocks the human orexin 1 receptor; O43613; OX1R-expressing cells, FRET antagonist read-out; inhibition, % at 6.6 µM; 330,000 compounds, 1.8% hits; AID 485270; in the data active means inhibition mostly above about 38%, no sharp cut-off; inactive means mostly below about 40%;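 further: 0% = agonist challenge alone and 100% = reference antagonist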
Target sequence (O43613 whole entry, looked up): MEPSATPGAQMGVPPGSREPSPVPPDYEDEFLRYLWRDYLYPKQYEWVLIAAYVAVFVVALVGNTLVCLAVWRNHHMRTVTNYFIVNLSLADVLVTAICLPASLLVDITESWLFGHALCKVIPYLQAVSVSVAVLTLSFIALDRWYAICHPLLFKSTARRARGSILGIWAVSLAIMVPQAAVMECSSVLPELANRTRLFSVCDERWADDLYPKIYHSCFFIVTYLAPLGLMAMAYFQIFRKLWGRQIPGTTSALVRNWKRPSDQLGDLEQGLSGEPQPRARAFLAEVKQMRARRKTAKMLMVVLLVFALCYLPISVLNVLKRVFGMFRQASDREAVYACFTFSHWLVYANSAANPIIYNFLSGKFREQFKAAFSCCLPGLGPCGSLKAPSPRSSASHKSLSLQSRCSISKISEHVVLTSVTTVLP
OX1R antag-2 = human HCRTR1 antagonism. O43613. CHO/OX1R cells, Fluo-8 calcium fluorescence, orexin A. inhibition, % at 5 µM. 330,000 compounds, 0.43% hits;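 active means inhibition above its plate's threshold, mean inhibition of all tested compounds on the plate plus 3 SD, cut at about 37% in these data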;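 further: 0% = orexin A challenge wells and 100% = SB-334867-A antagonist wells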
CHO parental Ca = counter-screen for OX1R antagonists: effect in parental CHO cells; parental CHO-K1, ATP-induced calcium, Fluo-8 fluorescence; inhibition, % at 5.6 µM; 330,000 compounds, 0.63% hits; AID 463079;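 active means inhibition above that plate's mean sample inhibition plus 3 SD, cut at about 26% in these data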;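 further: 0% = ATP-challenged DMSO wells and 100% = DMSO wells without ATP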
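Measured by: calcium-sensitive Fluo-8 fluorescence / Test system: CHO parental line / Controls: ATP-challenged DMSO wells low, unchallenged DMSO wells high / Measure: % inhibition / Compound: single nominal dose of 5.6 µM per compound / Replicates: single well per compound, no replicates / Reagent: ATP as calcium-mobilizing challenge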
GalR3 antag = human GalR3 antagonism | inhibition, % at 3 µM | 360,000 compounds, 0.44% hits | HEK293 GalR3-CNG cAMP membrane potential fluorescence; galR3 body fused to GalR1 C-terminus | O60755;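 active means inhibition above the screen-wide average plus 3 SD, cut at about 13% in these data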;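 further: forskolin and galanin both at EC90 stimulate the cells; cAMP rise reported by CNG channel membrane potential dye signal; 0% = forskolin plus galanin with DMSO and 100% = forskolin alone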
Target sequence (O60755 1-299 limits assumed): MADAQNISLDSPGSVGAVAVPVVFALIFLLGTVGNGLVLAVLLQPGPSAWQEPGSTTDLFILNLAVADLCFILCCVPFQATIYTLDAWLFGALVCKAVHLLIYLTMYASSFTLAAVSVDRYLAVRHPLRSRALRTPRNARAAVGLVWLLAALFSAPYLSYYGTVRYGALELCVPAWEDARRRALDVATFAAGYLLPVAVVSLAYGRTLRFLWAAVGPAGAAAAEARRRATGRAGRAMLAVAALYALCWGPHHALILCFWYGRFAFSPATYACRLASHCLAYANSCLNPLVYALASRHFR
TAAR1 antag = human TAAR1 antagonism; Q96RJ0; CHO RD-HGA16 TAAR1, Fluo-8 calcium fluorescence, antagonist; inhibition, % at 3 µM; 360,000 compounds, 1.5% hits; AID 624466;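 active means inhibition above a per-plate cutoff, the mean inhibition of test compounds on that plate plus 3 SD, cut at about 49% in these data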;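 further: 0% = DMSO plus EC80 beta-PEA response and 100% = DMSO alone without agonist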
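Test system: CHO RD-HGA16 cells bearing hTAAR1 | Reagent: β-PEA, EC80 | Compound dosing: 3 µM, single point | Schedule: Dye loading 75 min at 37 °C, then 30 min room temperature | Signal: Calcium fluorescence with Fluo-8 | Evaluation: Percent inhibition of PEA-evoked calcium signal, max/basal emission ratio | Control set: DMSO-only wells and EC80 β-PEA-stimulated wells | Repeats: Singlicate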
nonsel antag count = counter-screen for TAAR1 antagonists: nonselective antagonists. shares compounds with TAAR1 antag. counterscreen cell line, calcium fluorescence, antagonist mode. inhibition, % at 3 µM. 2,400 compounds, 77% hits. AID 651780; in the data active means inhibition above about 22%;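 further: CHO-Ga16 host cells stimulated with ATP at an EC80 level; 0% = agonist EC80 plus vehicle and 100% = vehicle without agonist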
TAAR1 ant conf = confirmation of human TAAR1 antagonists. 2,400 compounds, 40% hits. TAAR1-expressing cells, fluorescence antagonist read-out. AID 651785. inhibition, % at 3 µM. shares compounds with TAAR1 antag; in the data active means inhibition above about 49%;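 further: CHO-Ga16 host cells challenged with agonist PEA near its EC80; 0% = agonist at EC80 plus vehicle and 100% = vehicle with no agonist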
Ga16 nonsel ag = nonselective Ga16 agonism, counter-screen. 2,400 compounds, 18% hits. activation, % at 3 µM. Ga16-expressing cells, calcium fluorescence, agonist counterscreen. shares compounds with TAAR1 antag; in the data active means activation above about 12%;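 further: 0% = vehicle wells and 100% = saturating stimulus response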
TAAR1 ag counter = counter-screen for human TAAR1 antagonists: TAAR1 agonists; hTAAR1 cell line, fluorescence activation, agonist mode; activation, % at 3 µM; 2,400 compounds, 2% hits; shares compounds with TAAR1 antag; AID 651955; in the data active means activation above about 37%;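 further: CHO cells stably expressing TAAR1 with calcium dye readout; 0% = DMSO vehicle and 100% = full agonist response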
* marks the source's active call; other numbers are inactive results.

What do the screens show for `O=C(/C=C/c1ccccc1)Nc1cccc(C(=O)NCCc2ccccc2)c1`?
TAAR1 agonist: 13; GalR3 antag: -5; TAAR1 antag: 68*; nonsel antag count: 37*; TAAR1 ant conf: 57*; Ga16 nonsel ag: 8; TAAR1 ag counter: 6

How did Cc1ccc(C)c(NC(=O)/C(C#N)=C/c2cn(CC(=O)NCc3ccco3)c3ccccc23)c1 do in these assays?
TAAR1 agonist: 2; OX1R antag-1: 29; OX1R antag-2: -1; CHO parental Ca: -3; GalR3 antag: -4; TAAR1 antag: 103*; nonsel antag count: 6; TAAR1 ant conf: 12; Ga16 nonsel ag: 7; TAAR1 ag counter: 6

Results for CN(C)c1ccc(C(C(=O)NCC2CCCO2)N(Cc2ccco2)C(=O)c2snc(C(N)=O)c2N)cc1 (configuration not stated) ?
TAAR1 agonist: 20; OX1R antag-1: 14; OX1R antag-2: -16; CHO parental Ca: -3; GalR3 antag: -6; TAAR1 antag: 67*; nonsel antag count: 34*; TAAR1 ant conf: 52*; Ga16 nonsel ag: 9; TAAR1 ag counter: 11

How did c1ccc(-c2c(-c3ccccc3)n(Cc3ccco3)c3ncnc(NCCCn4ccnc4)c23)cc1 do in these assays?
TAAR1 agonist: 27; OX1R antag-1: 53*; OX1R antag-2: 21; CHO parental Ca: 28; GalR3 antag: -4; TAAR1 antag: 61*; nonsel antag count: 25*; TAAR1 ant conf: 34; Ga16 nonsel ag: 22*; TAAR1 ag counter: 40*

What do the screens show for `OC(c1ccccc1)(c1ccccc1)C1CCN(CCCOc2cccc(OC(F)(F)F)c2)CC1`?
TAAR1 agonist: 20; GalR3 antag: -4; TAAR1 antag: 37

What do the screens show for `Cc1ccc(OCC(=O)O)c(O)c1`?
TAAR1 agonist: 0; GalR3 antag: -2; TAAR1 antag: -7

How did Cc1ccc(CSc2ccc3nnc(-c4ccccn4)n3n2)cc1 do in these assays?
TAAR1 agonist: 2; OX1R antag-1: 5; OX1R antag-2: -25; CHO parental Ca: -12; GalR3 antag: 3; TAAR1 antag: 61*; nonsel antag count: 25*; TAAR1 ant conf: 35; Ga16 nonsel ag: 6; TAAR1 ag counter: 6

Results for CC(C)(C)OC(=O)NCc1ccc(CNC(=O)c2nc[nH]c2C(=O)NCc2ccc(CNC(=O)OC(C)(C)C)cc2)cc1 ?
TAAR1 agonist: 8; OX1R antag-1: 0; OX1R antag-2: 21; CHO parental Ca: 2; GalR3 antag: -1; TAAR1 antag: 43

What do the screens show for `COc1ccc(OC)c(NC(=O)Nc2nc(C(N)C(C)C)cs2)c1` (configuration not stated)?
TAAR1 agonist: 5; GalR3 antag: -8; TAAR1 antag: -6

What do the screens show for `O=C(NC(c1ccc(-c2ccccc2)cc1)c1cnccn1)C1CCN(CCOc2ccc(F)cc2)CC1` (configuration not stated)?
TAAR1 agonist: 34; GalR3 antag: -9; TAAR1 antag: 71*; nonsel antag count: 39*; TAAR1 ant conf: 53*; Ga16 nonsel ag: 16*; TAAR1 ag counter: 25

What do the screens show for `O=S(=O)(Cc1ccccc1)Nc1ccc(F)cc1`?
TAAR1 agonist: -1; GalR3 antag: -3; TAAR1 antag: 11

Results for CC(OC(=O)Cn1cnc2c1c(=O)n(C)c(=O)n2C)C(=O)c1ccccc1 (configuration not stated) ?
TAAR1 agonist: 3; OX1R antag-1: 6; OX1R antag-2: -12; CHO parental Ca: -7; GalR3 antag: -1; TAAR1 antag: 1

Results for CCOC(=O)C(C#N)(Cc1ccc2ccccc2n1)Cc1ccc2ccccc2n1 ?
TAAR1 agonist: 11; GalR3 antag: -4; TAAR1 antag: 64*; nonsel antag count: 30*; TAAR1 ant conf: 44; Ga16 nonsel ag: 8; TAAR1 ag counter: 5

What do the screens show for `CCC(C)n1c(=N)c(C#N)cc2c(=O)n3ccccc3nc21` (configuration not stated)?
TAAR1 agonist: 8; OX1R antag-1: 18; OX1R antag-2: -14; CHO parental Ca: -8; GalR3 antag: 0; TAAR1 antag: 2

How did CCN1C(=O)C(CC(=O)Nc2ccc(OC)cc2)N(CCc2ccccc2F)C1=S (configuration not stated) do in these assays?
TAAR1 agonist: 20; OX1R antag-1: 2; OX1R antag-2: -2; CHO parental Ca: -10; GalR3 antag: -5; TAAR1 antag: 75*; nonsel antag count: 31*; TAAR1 ant conf: 41; Ga16 nonsel ag: 8; TAAR1 ag counter: 9

What do the screens show for `CCOc1ccccc1C1C(C#N)=C(N)N(N(C)C)C2=C1C(=O)CCC2` (configuration not stated)?
TAAR1 agonist: 0; OX1R antag-1: 3; OX1R antag-2: -19; CHO parental Ca: -2; GalR3 antag: -4; TAAR1 antag: 4

Results for O=C(Cn1cccc1C(=O)c1ccccc1)NCc1ccccc1Cl ?
TAAR1 agonist: 3; OX1R antag-1: 6; OX1R antag-2: -25; CHO parental Ca: -23; GalR3 antag: -4; TAAR1 antag: -33

Results for COc1ccc(Nc2nc(-c3ccccc3)nc3ccccc23)cc1S(=O)(=O)N1CCOCC1 ?
TAAR1 agonist: 22; OX1R antag-1: 20; OX1R antag-2: 2; CHO parental Ca: 7; GalR3 antag: -7; TAAR1 antag: 72*; nonsel antag count: 35*; TAAR1 ant conf: 57*; Ga16 nonsel ag: 13*; TAAR1 ag counter: 11

How did COc1ccc(NC(=O)c2cc(-c3ccc(C)o3)nc3ccccc23)cc1OC do in these assays?
TAAR1 agonist: 13; OX1R antag-1: 33; OX1R antag-2: -17; CHO parental Ca: -13; GalR3 antag: -3; TAAR1 antag: 38

What do the screens show for `CCN=C(Nc1cccc(F)c1)SC1CC(=O)N(c2ccc(OC)cc2)C1=O` (configuration not stated)?
TAAR1 agonist: 15; OX1R antag-1: 20; OX1R antag-2: 0; CHO parental Ca: 1; GalR3 antag: -2; TAAR1 antag: 72*; nonsel antag count: 34*; TAAR1 ant conf: 55*; Ga16 nonsel ag: 7; TAAR1 ag counter: 6
